Experimental data taken from ChEMBL document CHEMBL4699638, “A Multipronged Approach Establishes Covalent Modification of β-Tubulin as the Mode of Action of Benzamide Anti-cancer Toxins” (J Med Chem, 2020).
Active and inactive are the calls of the source. No cut-off for these calls is given here.

Experiments:
[1] = tested on: 518T2; assay: Binding affinity to beta-tubulin in mouse 518T2 cells at 0.1 to 50 uM measured after 1.5 hrs using Alexa Fluor 532 dye by copper-mediated click reaction based SDS PAGE analysis; assay type: cell-based; details: dose microM 0.1-50, time 1.5 hrs
Procedure, shortened: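 Competition assay in 518T2 cells (1 million per well, DMEM with 5% FBS). Test analogs in DMSO were dispensed first at 100 nM to 50 μM and the cells plated onto them. The next day, alkyne probe (5 μM) was added for 1.5 h at 37 °C. Lysis was in 1% SDS HEPES buffer, followed by a click reaction with fluorescent azide, SDS-PAGE, and EC50 from displacement of the p50 band.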

[2] = (§1) Anticancer activity against mouse 319N1 cells assessed as reduction in cell viability measured after 72 hrs by celltiter-glo assay; assay type: functional, cell-based; details: 319N1, 72 h
Procedure, shortened: (§2)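 Cells seeded in duplicate at 10,000 per well in DMEM with 5% FBS and incubated overnight. Compounds were then added as a 10-point dose response. After 72 h, viability was read by CellTiter-Glo luminescence, with the reagent diluted 1:1 in PBS/1% Triton-X. Values were normalized to DMSO-treated cells and IC50 was derived from curve fitting.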

[3] = tested on: 518T2; assay: Binding affinity to beta-tubulin in mouse 518T2 cells measured after 1.5 hrs using Alexa Fluor 532 dye by copper-mediated click reaction based SDS PAGE analysis; assay type: cell-based
Procedure, shortened: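 Competition format in 518T2 murine SCLC cells, 1 million per well in DMEM with 5% FBS. Analogs in DMSO (100 nM to 50 μM) were dispensed first and cells plated onto them. Next day alkyne probe 24 (5 μM) was added for 1.5 h at 37 °C, 5% CO2. EC50 was taken from displacement of the 50 kDa band.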

[4] = Anticancer activity against mouse 319N1 clone C cells assessed as reduction in cell viability measured after 72 hrs by celltiter-glo assay; assay type: functional, cell-based; details: 319N1, 72 h; procedure, shortened: as §2
[5] = tested on: 319N1; assay: as §1; assay type: functional, cell-based; procedure, shortened: as §2
[6] = target: Tubulin beta-3 chain (Homo sapiens) (UniProt Q13509); assay: Binding affinity to recombinant human C-terminal His-tagged beta3-tubulin expressed in insect cells assessed as reduction in microtubule growth up to 10 uM measured up to 30 mins by microscopic analysis; details: dose microM <=10, time min <=30
Sequence of Tubulin beta-3 chain (Homo sapiens) (Q13509 whole entry): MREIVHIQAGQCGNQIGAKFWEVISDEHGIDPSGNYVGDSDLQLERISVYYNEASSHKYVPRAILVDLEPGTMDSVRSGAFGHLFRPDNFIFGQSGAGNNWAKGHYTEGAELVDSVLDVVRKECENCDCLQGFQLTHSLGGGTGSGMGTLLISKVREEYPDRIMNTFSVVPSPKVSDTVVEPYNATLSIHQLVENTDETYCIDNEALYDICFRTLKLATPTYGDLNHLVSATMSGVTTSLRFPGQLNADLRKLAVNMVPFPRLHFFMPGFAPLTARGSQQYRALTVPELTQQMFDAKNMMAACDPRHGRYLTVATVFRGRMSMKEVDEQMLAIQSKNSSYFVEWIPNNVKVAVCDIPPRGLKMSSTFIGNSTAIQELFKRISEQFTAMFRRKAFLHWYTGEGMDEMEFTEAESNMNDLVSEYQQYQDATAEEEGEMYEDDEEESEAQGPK
Procedure, shortened: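 Human αβ-tubulin (TUBA1B plus TUBB3 with cleavable C-terminal His-tag) was expressed in Tni insect cells. It was purified by Ni-affinity, TEV cleavage and anion exchange, then kept in BRB80 with 50 μM GTP. Growth was measured by DIC time-lapse at 30 °C on GMPCPP seeds in 144 mM PIPES pH 6.9 buffer with 1 mM GTP and 4% DMSO, over about 30 min. Compound was tested at 1, 5 and 10 μM; growth rates were measured per microtubule over two trials.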

[7] = tested on: 518T2; assay: Cell cycle arrest in mouse 518T2 cells assessed as increase in accumulation at G2/M-phase at 300 nM measured after 24 hrs by propidium iodide staining based flow cytometry; assay type: functional
Procedure, shortened: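 518T2 murine SCLC cells were exposed for 24 h to compound (300 nM) or DMSO vehicle. Cell cycle distribution was then read by flow cytometry.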

[8] = tested on: 518T2; assay: Inhibition of colony formation in mouse 518T2 cells harboring Tubb5 T238A mutant at 400 nM measured after 2 weeks by crystal violet staining based assay; assay type: functional, cell-based
Procedure, shortened: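 518T2 cells were transfected with Cas9-sgRNA complexes targeting Tubb5 plus an oligonucleotide repair template encoding T238A, or a sham control. They were selected with compound at 400 nM for 2 weeks, and the plates were then stained with crystal violet to visualize resistant colonies.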

[9] = species on record: Bos taurus; assay: Binding affinity to bovine brain beta-tubulin assessed as reduction in microtubule growth at 1 uM measured up to 30 mins by microscopic analysis relative to control; set-up: scale not given: the % may be the effect or the level left; details: time min <=30
Procedure, shortened: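 Microtubule growth from brain tubulin was imaged by time-lapse DIC microscopy at 30 °C on biotinylated GMPCPP seeds bound to neutravidin coverslips. Frames were taken every 50 ms and averaged in batches of 30; recordings ran about 30 min. Growth rates were quantified per microtubule.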

[10] = tested on: 518T2; assay: Binding affinity to beta-tubulin in mouse 518T2 cells at 0.05 to 50 uM measured after 1.5 hrs using Alexa Fluor 532 dye by copper-mediated click reaction based SDS PAGE analysis; assay type: cell-based; details: dose microM 0.05-50, time 1.5 hrs
Procedure, shortened: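 518T2 cells were plated at 1 million per well in DMEM with 5% FBS. The next day, alkyne probe in DMSO was added at 50 nM to 50 μM for 1.5 h at 37 °C in 5% CO2. Cells were washed, lysed in 1% SDS buffer (50 mM HEPES pH 7.4, 10 mM KCl, 2 mM MgCl2, benzonase), click-reacted with Alexa Fluor 532 azide and resolved by SDS-PAGE fluorescence.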

[11] = tested on: 518T2; assay: Binding affinity to beta-tubulin in mouse 518T2 cells measured after 1.5 hrs using diazo biotin azide dye by silver staining based based SDS PAGE analysis; assay type: cell-based
Procedure, shortened: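 518T2 cells were grown at large scale (100 mg protein per condition) and treated with covalent or non-covalent alkyne probe. Lysates were clicked to 100 μM diazo biotin azide, acetone-precipitated, resolubilized in 4% SDS/PBS, and captured on streptavidin beads for 1 h at 25 °C. Eluates were run on silver-stained SDS-PAGE or analyzed by nano-LC-MS/MS (Orbitrap, HCD). Peptide abundance was normalized to the non-covalent probe sample.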

SMILES | beta-tubulin binding (probe competition, active/inactive) [1] | IC50 [2] [µM] | also measured
CC[C@]1(O)C[C@H]2CN(CCc3c([nH]c4ccccc34)[C@@](C(=O)OC)(c3cc4c(cc3OC)N(C=O)[C@H]3[C@@](O)(C(=O)OC)[C@H](OC(C)=O)[C@]5(CC)C=CCN6CC[C@]43[C@@H]65)C2)C1 | inactive |  | 
Cc1ccc(Cl)cc1N1CCN(C(=O)c2ccc([N+](=O)[O-])c(Cl)c2)CC1 |  | 4.68 | 
COC(=O)c1c(C)oc2ccc(NS(=O)(=O)c3ccc(Cl)c([N+](=O)[O-])c3)cc12 |  | 2.8 | inhibition [3]: Dose-dependent effect; IC50 [4]: 7.57 µM
O=C(c1cccc([N+](=O)[O-])c1)N1CCN(c2ccccc2)CC1 |  |  | Activity [5]: inactive
Cc1ccc(Cl)cc1N1CCN(C(=O)c2ccc(Cl)c([N+](=O)[O-])c2)CC1 | Active |  | IC50 [4]: 1.48 µM
Cc1ccc(C)c(N2CCN(C(=O)c3ccc(Cl)c([N+](=O)[O-])c3)CC2)c1 |  | 1.04 | 
O=C(c1ccc(Cl)c([N+](=O)[O-])c1)N1CCN(c2ccc(F)cc2F)CC1 |  | 24.7 | 
Cc1ccc(Cl)cc1N1CCN(C(=O)c2ccc(Br)c([N+](=O)[O-])c2)CC1 | Active | 0.055 | Activity [6]: inactive; Activity [7]: Active; inhibition [8]: inactive; Activity [9]: 80%
O=C(c1ccc(Cl)c([N+](=O)[O-])c1)N1CCN(c2cc(Cl)ccc2Cl)CC1 |  | 0.458 | 
O=C(c1ccc(Cl)c([N+](=O)[O-])c1)N1CCN(c2ccccc2F)CC1 |  | 7.94 | 
COc1cccc(N2CCN(C(=O)c3ccc(Cl)c([N+](=O)[O-])c3)CC2)c1 | Active | 1.56 | 
Cc1ccc(Cl)cc1N1CCN(C(=O)c2cccc([N+](=O)[O-])c2Cl)CC1 |  | 12.4 | 
Cc1ccc(Cl)cc1N1CCN(C(=O)c2ccc(F)c([N+](=O)[O-])c2)CC1 | Active |  | 
COc1ccc(N2CCN(C(=O)c3ccc(Cl)c([N+](=O)[O-])c3)CC2)cc1 |  | 40.3 | 
C#CCOc1cccc(N2CCN(C(=O)c3ccc(C)c([N+](=O)[O-])c3)CC2)c1 |  | 13 | Activity [10]: inactive; Activity [11]: inactive
Cc1ccc(Cl)cc1N1CCN(C(=O)c2ccc(I)c([N+](=O)[O-])c2)CC1 | Active |  | 
